# Assay results as given in ChEMBL document CHEMBL4020843, “Ligand-Based NMR Study of C-X-C Chemokine Receptor Type 4 (CXCR4)-Ligand Interactions on Living Cancer Cells” (J Med Chem, 2018).
# The source made the active and inactive calls. No cut-off for these calls is given here. Residues, ends and D or L forms follow the SMILES beside them.
# Legend:
# Plasma [1] = test: Drug metabolism in human plasma assessed as [Cys-Arg-Phe-Phe-Cys]-COOH metabolite formation after 15 to 30 mins by ESI-RP-HPLC analysis; type: ADME, cell-free
# Outline: (§1)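 Peptide in sterile water mixed with 90% human serum and incubated at 37 °C. Aliquots taken at 0, 15, 30, 60 and 120 min, precipitated with ACN/0.1% TFA and centrifuged (12 000 rpm, 15 min, 4 °C). Supernatant analysed by RP-HPLC with a 10–90% ACN (0.1% TFA) gradient over 20 min. Relative peptide level taken from A230 peak integration.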
# [2] = target: T1, C-X-C chemokine receptor type 4 (Homo sapiens, UniProt P61073); test: Binding affinity to CXCR4 in human CCRF-CEM cell membranes assessed as signal to noise ratio in presence of 0.05 mM plerixafor by STD-NMR method
# T1 sequence (P61073 whole entry): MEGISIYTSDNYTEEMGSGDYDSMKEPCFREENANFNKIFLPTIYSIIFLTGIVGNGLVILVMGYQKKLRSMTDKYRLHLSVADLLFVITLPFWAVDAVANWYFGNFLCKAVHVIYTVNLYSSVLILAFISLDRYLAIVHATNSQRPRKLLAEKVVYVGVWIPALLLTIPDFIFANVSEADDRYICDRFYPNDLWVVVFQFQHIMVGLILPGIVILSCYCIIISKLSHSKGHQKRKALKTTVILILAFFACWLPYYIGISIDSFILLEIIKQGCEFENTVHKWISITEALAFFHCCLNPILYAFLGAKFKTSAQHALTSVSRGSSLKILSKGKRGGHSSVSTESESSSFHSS
# Outline: (§2)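 Pellet of 20 x 10^6 intact cells (CCRF-CEM, CXCR4-null CHO or CXCR4-stably transfected CHO) resuspended in 450 µL PBS pH 7.4 plus 50 µL 2H2O. Peptide added for STD, WaterLOGSY or trNOESY 1H NMR. Spectra of peptide alone and of cells alone acquired as reference. Competition run by adding plerixafor to the indicated concentration (0.010–0.100 mM in STD). STD/WaterLOGSY read as signal-to-noise ratio.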
# [3] = Stability in human CCRF-CEM cells up to 2 hrs by NMR spectral analysis; type: ADME, cell-based
# [4] = target: T1, C-X-C chemokine receptor type 4; test: Binding affinity to CXCR4 in human CCRF-CEM cell membranes assessed as signal to noise ratio in presence of 0.01 mM plerixafor by STD-NMR method; outline: as §2
# [5] = Half life in human plasma by HPLC analysis; type: ADME, cell-free; outline: as §1
# [6] = target: T1, C-X-C chemokine receptor type 4; test: Binding affinity to CXCR4 in human CCRF-CEM cell membranes in presence of plerixafor by WaterLOGSY-NMR method; outline: as §2
# [7] = target: T1, C-X-C chemokine receptor type 4; test: Binding affinity to CXCR4 in human CCRF-CEM cell membranes assessed as signal to noise ratio in presence of 0.02 mM plerixafor by STD-NMR method; outline: as §2
# [8] = target: T1, C-X-C chemokine receptor type 4; test: Binding affinity to CXCR4 in human CCRF-CEM cell membranes by WaterLOGSY-NMR method; outline: as §2
# [9] = target: T1, C-X-C chemokine receptor type 4; test: Binding affinity to CXCR4 in human CCRF-CEM cell membranes assessed as signal to noise ratio by STD-NMR method; outline: as §2
# [10] = target: T1, C-X-C chemokine receptor type 4; test: Binding affinity to CXCR4 in human CCRF-CEM cell membranes assessed as signal to noise ratio in presence of 0.1 mM plerixafor by STD-NMR method; outline: as §2
# Cricetulus griseus = species: Cricetulus griseus; test: Binding affinity to CHO cell membranes assessed as signal to noise ratio by STD-NMR method; outline: as §2
# [11] = target: T1, C-X-C chemokine receptor type 4; test: Binding affinity to CXCR4 (unknown origin) expressed in CHO cell membranes assessed as signal to noise ratio by STD-NMR method; outline: as §2
# [12] = target: T1, C-X-C chemokine receptor type 4; test: Antagonist activity at CXCR4 in human CCRF-CEM cells assessed as inhibition of PE-conjugated 12G5 antibody binding; type: cell-based
# Outline: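 CCRF-CEM cells (5 × 10^5) preincubated 30 min at 37 °C, 5% CO2 with peptide at 0.01, 0.1, 1 and 10 µM in PBS plus 0.2% BSA and 0.1% NaN3. Then labeled 30 min with PE anti-CXCR4 antibody clone 12G5. IC50 taken as concentration reducing 12G5 binding by 50%, reported as mean ± SD.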
# Plasma [13] = test: Drug level in human plasma treated with (4R,7S,10S,13S,16R)-16-((S)-2-((S)-2-amino-5-guanidinopentanamido)propanam(4R,7S,10S,13S,16R)-16-((S)-2-((S)-2-amino-5-guanidinopentanamido)propanamido)-7,10-dibenzyl-13-(3-guanidinopropyl)-6,9,12,15-tetraoxo-1,2-dithia-5,8,11,14-tetraazacycloheptadecane-4-carboxylic acid after 15 to 30 mins by ESI-RP-HPLC analysis; type: ADME, cell-free; outline: as §1
# Plasma [14] = test: Stability in human plasma up to 120 mins by ESI-RP-HPLC analysis; type: ADME, cell-free; conditions: 2 h; outline: as §1
# [15] = Stability in human CCRF-CEM cells up to 6 hrs by NMR spectral analysis; type: ADME, cell-based
smiles,measurement,setting,value
C[C@H](NC(=O)[C@@H](N)CCCNC(=N)N)C(=O)N[C@H]1CSSC[C@@H](C(=O)O)NC(=O)[C@H](Cc2ccccc2)NC(=O)[C@H](Cc2ccccc2)NC(=O)[C@H](CCCNC(=N)N)NC1=O,Drug metabolism,Plasma [1],Metabolite_Detected
same,Ratio,[2],6.1
same,Stability,[3],Unstable
same,Ratio,[4],7.2
same,half-life,[5],22 min
same,Activity,[6],inactive
same,Ratio,[7],6.3
same,Activity,[8],Active
same,Ratio,[9],13.3
same,Ratio,[10],5.9
C[C@H](NC(=O)[C@H](N)CCCNC(=N)N)C(=O)N[C@H]1CSSC[C@@H](C(=O)O)NC(=O)[C@H](Cc2ccccc2)NC(=O)[C@H](Cc2ccccc2)NC(=O)[C@H](CCCNC(=N)N)NC1=O,Ratio,Cricetulus griseus,8.2
same,Ratio,[11],9.6
same,IC50,[12],> 10 µM
"N=C(N)NCCC[C@@H]1NC(=O)[C@@H](N)CSSC[C@@H](C(=O)O)NC(=O)[C@H](Cc2ccccc2)NC(=O)[C@H](Cc2ccccc2)NC1=O (HELM PEPTIDE1{C.R.F.F.C}$PEPTIDE1,PEPTIDE1,1:R3-5:R3$$$V2.0)",Drug metabolism,Plasma [13],Metabolite_Detected
"C[C@@H]1NC(=O)[C@H](Cc2ccccc2)NC(=O)[C@@H](NC(=O)[C@H](CCCNC(=N)N)NC(=O)[C@@H](N)Cc2ccccc2)CSSC[C@@H](C(=O)O)NC(=O)[C@H](CCCNC(=N)N)NC1=O (HELM PEPTIDE1{F.R.C.F.A.R.C}$PEPTIDE1,PEPTIDE1,3:R3-7:R3$$$V2.0)",Ratio,Cricetulus griseus,11.7
same,Ratio,[11],10.2
same,IC50,[12],> 10 µM
"C[C@H](NC(=O)C1CCN(C(=N)N)CC1)C(=O)N[C@H]1CSSC[C@@H](C(=O)O)NC(=O)[C@H](Cc2ccccc2)NC(=O)[C@H](Cc2ccccc2)NC(=O)[C@H](CCCNC(=N)N)NC1=O (HELM PEPTIDE1{[N=C(N)N1CCC(C(=O)[*:2])CC1].A.C.R.F.F.C}$PEPTIDE1,PEPTIDE1,3:R3-7:R3$$$V2.0)",IC50,[12],> 10 µM
"C[C@H](NC(=O)CCCNC(=N)N)C(=O)N[C@H]1CSSC[C@@H](C(=O)O)NC(=O)[C@H](Cc2ccccc2)NC(=O)[C@H](Cc2ccccc2)NC(=O)[C@H](CCCNC(=N)N)NC1=O (HELM PEPTIDE1{[N=C(N)NCCCC(=O)[*:2]].A.C.R.F.F.C}$PEPTIDE1,PEPTIDE1,3:R3-7:R3$$$V2.0)",IC50,[12],> 10 µM
"C[C@H](NC(=O)c1ccc(NC(=N)N)cc1)C(=O)N[C@H]1CSSC[C@@H](C(=O)O)NC(=O)[C@H](Cc2ccccc2)NC(=O)[C@H](Cc2ccccc2)NC(=O)[C@H](CCCNC(=N)N)NC1=O (HELM PEPTIDE1{[N=C(N)Nc1ccc(C(=O)[*:2])cc1].A.C.R.F.F.C}$PEPTIDE1,PEPTIDE1,3:R3-7:R3$$$V2.0)",IC50,[12],> 10 µM
"C[C@H](NC(=O)c1cccc(NC(=N)N)c1)C(=O)N[C@H]1CSSC[C@@H](C(=O)O)NC(=O)[C@H](Cc2ccccc2)NC(=O)[C@H](Cc2ccccc2)NC(=O)[C@H](CCCNC(=N)N)NC1=O (HELM PEPTIDE1{[N=C(N)Nc1cccc(C(=O)[*:2])c1].A.C.R.F.F.C}$PEPTIDE1,PEPTIDE1,3:R3-7:R3$$$V2.0)",Ratio,Cricetulus griseus,12.5
same,half-life,[5],> 120 min
same,Ratio,[11],35.9
same,Stability,Plasma [14],Stable
same,IC50,[12],3.2 µM
same,Ratio,[9],10
same,Stability,[15],Stable
"CC(=O)N[C@@H](CCCNC(=N)N)C(=O)N[C@@H](C)C(=O)N[C@H]1CSSC[C@@H](C(=O)O)NC(=O)[C@H](Cc2ccccc2)NC(=O)[C@H](Cc2ccccc2)NC(=O)[C@H](CCCNC(=N)N)NC1=O (HELM PEPTIDE1{[ac].R.A.C.R.F.F.C}$PEPTIDE1,PEPTIDE1,4:R3-8:R3$$$V2.0)",Activity,[8],Active
